Usually apparent Kd stands for the concentration giving half-maximal binding under the conditions of the assay.

Experimental findings from the EternaBench riboswitch data are described below.

In the data set the test system is MS2 coat protein. Kind of data set: apparent Kd, MS2 coat protein; higher = weaker binding; RNA-MaP array. In outline: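 For each design, the apparent Kd is the median of binding-curve fits across its clusters. Designs measured on fewer than 10 clusters were dropped. The RNAs were transcribed from sequenced DNA templates on an Illumina sequencing chip and incubated at room temperature, with or without input ligand, with fluorescently labeled MS2 coat protein at 1.5 nM to 3 μM.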

The mark [1] stands for this setting: designed as: OFF switch for flavin mononucleotide, no ligand.
Setting [2] is: ligand present: flavin mononucleotide, designed as: OFF switch for flavin mononucleotide.
[3] abbreviates: designed as: OFF switch for tryptophan, no ligand.
The mark [4] stands for this setting: ligand present: tryptophan, designed as: OFF switch for tryptophan.
The mark [5] stands for this setting: designed as: ON switch for flavin mononucleotide, no ligand.
The mark [6] stands for this setting: ligand present: flavin mononucleotide, designed as: ON switch for flavin mononucleotide.
Where [7] appears, read: designed as: ON switch for theophylline, no ligand.
The mark [8] stands for this setting: ligand present: theophylline, designed as: ON switch for theophylline.

In the case of “CUCGCAAAUGGAGGAUAUGCCGAGAUCCCUAUCCUCAGGACCUCCACAUGAGGAUCACCCAUGUUGCAGAAGGCCAGUGUGAAG”, the “apparent Kd” value amounted to 14.4 nM under setting [1] and 12.2 nM under setting [2].

Regarding “UAGGGUCUGUCGCGACAUGAGGAUCACCCAUGUGCUUAGUCAAGAAGGGCGGACAUGCAAAACCCGCAGGAUAUUGUAUGCACU”, the “apparent Kd” value is 254 nM under setting [1] and 59.5 nM under setting [2].

Consider “AAGGAGUUAGGAUAUCCGUGCGUUGACAUGAGGAUCACCCAUGUGUUGAUAAACCUACUAGGAGAAGGAACGAUAC”, for which the “apparent Kd” value runs as follows: under setting [1], 20.7 nM; under setting [2], 15.2 nM.

As for “GGUUCAUCGUCGGCCGCCACUCACAUGAGGUGGAGCUGUAAACAUGAGGAUCACCCAUGUUGUUAGAGGACCGGGACGUGACGGC”, the “apparent Kd” value reads like this: under setting [3], 33.8 nM; under setting [4], 36.7 nM.

With “GCAUGGACAUGAGGAUCACCCAUGUGUCGCCCUGGACCCGUUAGAAGGCCGUUCCAGAGAACAACGGAGGAUAUAAUUACAGCC”, the “apparent Kd” value by setting is: under setting [5], 35.7 nM; under setting [6], 27 nM.

In the case of “CUAGGUCAAGGAUAUACAUGAGGAUCACCCAUGUAAGAACCUAGUAGGGUCGUCCGAGGUAGAAGGUGAGCAUU”, the “apparent Kd” value under setting [1] was determined as 24.9 nM and the “apparent Kd” value under setting [2] worked out at 19.6 nM.

Regarding “AAACUUACAGGAUAUACAUGAGGAUCACCCAUGUAAACGAAACACCAGGUGAUAGUGGGUAGAAGGGAAUAAAC”, the “apparent Kd” value reads like this: under setting [1], 22.7 nM; under setting [2], 18.5 nM.

On to “UAAGAAUCAGGAUAUACAGAAAGAUCAACAAAGAGCCAUAAACAUGAGGAUCACCCAUGUAGAAGGGAACAAAU”, for which the “apparent Kd” value by setting is: under setting [1], 8.14 nM; under setting [2], 7.77 nM.

As to “AAUUGAAUGGUAAGGAUAUAGGGUCGCGCCGAACGCUAGAAGGUACAUGAGGAUCACCCAUGUUGUGCGUCUUC”, the “apparent Kd” value reads like this: under setting [1], 16.9 nM; under setting [2], 17.7 nM.

With “CACACCGCAGUGAGGAUAUACCAACUGAACGUUGAGUAGAAGGCACAUGAGGAUCACCCAUGUCACUACUGACA”, the “apparent Kd” value under setting [1] amounted to 8.62 nM and the “apparent Kd” value under setting [2] stood at 35.7 nM.

Take “AUGAUCGAACAGAAGGCACGGUGACAGUUAAAGUGAGGAUAUGUAGACAUGAGGAUCACCCAUGUUACUAUACACGGGUCUAUC”: the “apparent Kd” value under setting [1] turned out to be 15.1 nM and the “apparent Kd” value under setting [2] came out at 45.9 nM.

As for “GCUUAGAAACCUGAUACCAGUCAGCCCUAUGACAUGAGGAUCACCCAUGUGAUACUCACGGACCCUUGGCAGCAGGGUCGAUUAC”, the “apparent Kd” value runs as follows: under setting [7], 695 nM; under setting [8], 429 nM.

Consider “AGCUCACAUGAGGAUCACCCAUGUCAAUUGUCAUCCUAUUGUAGAAGGCCGACACUGAUAUUAACGGAGGAUAUACGAGACAAU”, for which the “apparent Kd” value reads like this: under setting [5], 15.2 nM; under setting [6], 7.85 nM.

On to “AUGCCUCCACUAGGAUAUUACAUCUACAUUUCCACUUUCAAACAGACAUGAGGAUCACCCAUGUGUAAGAAGGAGUGCCUAGAG”, for which, under setting [2], the “apparent Kd” value was 8.45 nM.

On to “UCUAUGCUAACAGGAUAUCGCGGCACGAUGCUUCGAGAAGGGUUAACAUGAGGAUCACCCAUGUGUGUCCUACGGAGACCGCGC”, for which the “apparent Kd” value reads like this: under setting [1], 9.01 nM; under setting [2], 11.8 nM.

Regarding “GUAUACAUGAGGAUCACCCAUGUCGUUCUCUUGAGAUGAACAGAGGAUAUGUGAGUAAUAGCGUGACAGAAGGCUGGACAUGAU”, the “apparent Kd” value runs as follows: under setting [1], 27.7 nM; under setting [2], 16.9 nM.

For “UCAAUCACACAUGAGGAUCACCCAUGUGAUAAUCAUGACUCAAGAAGGCAUGUGCAACUUGUUAAUGAGGAUAUUGGAGUAAUG”, the “apparent Kd” value under setting [1] was found to be 31.9 nM and the “apparent Kd” value under setting [2] was 22.3 nM.

“UGAGACAGAGGAUAUACAAAAGGGAAACGAGCACAGAGGAAACAUGAGGAUCACCCAUGUAGAAGGCUGAACAG”: the “apparent Kd” value stood at 6.99 nM under setting [1] and 19 nM under setting [2].

Turning to “GACCGUGUCAAUCAUCAUCAACAUGAGGAUCACCCAUGUACCAAGGAUAUCUCGCACUACAAGUCAGAGAAGGUGGGUUUACUC”, the “apparent Kd” value under setting [5] is 241 nM and the “apparent Kd” value under setting [6] is 152 nM.

“ACGCACAUGAGGAUCACCCAUGUGAACCUACGAGGACCGGUACGGCCGCCACUCGCUGUUCCUACCGGCUUAAUUGUCACUGGGU”: the “apparent Kd” value (designed as: ON switch for tryptophan, no ligand) turned out to be 36.5 nM and the “apparent Kd” value (ligand present: tryptophan, designed as: ON switch for tryptophan) amounted to 35 nM.

For the sequence “CACAUGAGGAUCACCCAUGUUCGUUCACUUCAUGUAAUGAUUAGAAGGUCACGCGCCUAUCUGCUGAAGGAUAUAAUCCCGAAA”, the “apparent Kd” value runs as follows: under setting [1], 11.1 nM; under setting [2], 10.1 nM.

Turning to “CGAAAACAUGAGGAUCACCCAUGUUAGGAUAUGAGGAUGGUAUAGUAUACGGUGUAGAUCAGAAGGAACGGUGG”, the “apparent Kd” value runs as follows: under setting [1], 11.4 nM; under setting [2], 11.6 nM.

As for “CCUCGUCCGUACAUGAGGAUCACCCAUGUGAGCCCUAAACCCAGAAGGCAAUGAAUACCUAUUCUUGAGGAUAUGGAUCACCGU”, the “apparent Kd” value is, setting by setting: under setting [1], 279 nM; under setting [2], 185 nM.

As for “GCAGGUAAGUAGAAGGGUCGCACCAUACUGACGACAGGAUAUACUGUCCGAAACUCGUCAUUACAUGAGGAUCACCCAUGUUUA”, the “apparent Kd” value under setting [1] came to 21.2 nM and the “apparent Kd” value under setting [2] stood at 11.1 nM.

“UCCUACAAAGUCAGGAUAUUCGCACAGUCACGAGGGAAGAAGGGACAUGAGGAUCACCCAUGUAUUUACGCGUA”: the “apparent Kd” value stood at 20.4 nM under setting [1] and 27.2 nM under setting [2].

With “CAAGAGUUAGAAGGAUAUACAAGAUGCUGAAAGAAACGUGAACAAAACAUGAGGAUCACCCAUGUGAAGAAGGUCAAAUAGAAA”, the “apparent Kd” value by setting is: under setting [1], 10.4 nM; under setting [2], 9.21 nM.

Consider “AGUGGUGCAACUGAUACCAGAUUUAUACGAGACAUGAGGAUCACCCAUGUCGAAAGACAAAUCCCUUGGCAGCAGACACGAUCCC”, for which the “apparent Kd” value came to 9.42 nM under setting [7] and 8.85 nM under setting [8].

In the case of “CAACGACAUGAGGAUCACCCAUGUGAGGAUAUCUACUUGAUCAGGUAACUGCUUCCGAAGAGAAGGCACGGUGA”, the “apparent Kd” value is, setting by setting: under setting [1], 20.4 nM; under setting [2], 19.5 nM.

For the sequence “UCGGGUAAGCAGAAGGCACUAGAUUCUCUUUCAGCGAUAUAACAUGAGGAUCACCCAUGUAGAGGUGAGGAUAUGCAGAAACGC”, the “apparent Kd” value under setting [5] was 169 nM and the “apparent Kd” value under setting [6] worked out at 83.9 nM.

Take “GUUGAGGUGGUAGGAUAUAGUUUACACAUGAGGAUCACCCAUGUAUUCUAGACUUCAAGCCUCACCUAGAAGGACCCGUGCAAA”: the “apparent Kd” value amounted to 4.91 nM under setting [1] and 4.75 nM under setting [2].

For “CGCCGUACGUCAGGAUAUCACAAUUGGAUCCAUCACAUGAGGAUCACCCAUGUUUACAAGUAGAAUGAGAAGGGACAAGGAUAA”, the “apparent Kd” value by setting is: under setting [5], 49.3 nM; under setting [6], 43.8 nM.

Turning to “AUUUGACAUGAGGAUCACCCAUGUGACUUGUCGUGAGGAUAUUAUUGAAAUCUAUGUCAUUAAGAAGGCACAAUUU”, the “apparent Kd” value reads like this: under setting [5], 32.7 nM; under setting [6], 16.5 nM.

As to “AAACAUACGUGAGGAUAUCCCGUUUGAGAGGCUAGUAUCAUCGAAACAUGAGGAUCACCCAUGUCGGAGAAGGCACUACAGGAG”, the “apparent Kd” value runs as follows: under setting [5], 6.63 nM; under setting [6], 6.6 nM.

For “GUGGCAGGUGUCAGCCACAUGAGGAUCACCCAUGUUACUGAUCAGGAUAUUCGUGUGCGUCGCCGGAAGAAGGGAUUUGGACAU”, the “apparent Kd” value is, setting by setting: under setting [1], 123 nM; under setting [2], 64.1 nM.

Regarding “GGAAUCUUUCGAGGAUAUGUCCCACAAUAGUGCCUACCGGGUAACAUGAGGAUCACCCAUGUGAGACAGAAGGCGAGGUUUGGC”, the “apparent Kd” value by setting is: under setting [1], 9.86 nM; under setting [2], 38 nM.

On to “GUUAGCACUUAAGGAUAUUGGAAGCGCGUCGUCCAAGAAGGUAAGUUCUUCGUCGACAUGAGGAUCACCCAUGUCAUGCAUGGC”, for which the “apparent Kd” value stood at 16.5 nM under setting [1] and 11.8 nM under setting [2].

On to “AUGAGUAUUAAAGGAUAUCACUUAAUUGAUUGAUGAGAAGGUUAGAUGGCAUACAUGAGGAUCACCCAUGUGGUUUCAUGCGGU”, for which the “apparent Kd” value is, setting by setting: under setting [1], 86.3 nM; under setting [2], 59.2 nM.

Take “UUCGACAGCGUGAGGAUAUCUACAUCGGGUAGGUGAGAGAAGGCACAUGAGGAUCACCCAUGUUCUGAAGAGCA”: the “apparent Kd” value is, setting by setting: under setting [1], 16 nM; under setting [2], 19.9 nM.

Turning to “GAAAGGGCAAAGAAGGAGGUCCGAGCUCGGCGCCUAGGAUAUUUCUUAACCACAUGAGGAUCACCCAUGUUGACUGUAGUGUGA”, the “apparent Kd” value is, setting by setting: under setting [1], 31.5 nM; under setting [2], 29 nM.

With “UUUCUCAAUGUCAGGAUAUAGAUUUGACAUCCUCACUAGAAGGGACAUGAGGAUCACCCAUGUGUCAAUGCGGC”, the “apparent Kd” value under setting [2] stood at 17.6 nM.

In the case of “AACAUUAGAGGAUAUAUCAUCUUUCACAUGAGGAUCACCCAUGUUCCUCAGUGUUAGUGUAUAGAAGGCUAAGACA”, the “apparent Kd” value under setting [1] is 279 nM and the “apparent Kd” value under setting [2] amounted to 26.9 nM.

With “AAACGACAUGAGGAUCACCCAUGUACCUUUUACCUAGGAUAUCAGGUGCAUCAUACGUGCUGAGAAGGAGGCUCGC”, the “apparent Kd” value reads like this: under setting [5], 64.1 nM; under setting [6], 59.7 nM.

As for “ACUACAUGCGAAUACAUGAGGAUCACCCAUGUCCAUAAGACCUAGGAUAUCCAGUAACCCUGCAAGGAGAAGGAGGAGAGCACU”, the “apparent Kd” value by setting is: under setting [5], 25.4 nM; under setting [6], 19.6 nM.

As to “GCAAUAACAGCAGGAUAUCGUCUCACAUGAGGAUCACCCAUGUUACUAAGUGGCUACUAGGAUUACGAGAAGGGCUGUCCACGC”, the “apparent Kd” value under setting [1] came to 10.7 nM and the “apparent Kd” value under setting [2] was 7.78 nM.

Regarding “GGGUCGCGUUCGGCCGCCACUUGGAAACAUGAGGAUCACCCAUGUCAUAUGGUGGGACAUGUUGUAAGGACCGGGAACCGUCCUA”, the “apparent Kd” value was 64.2 nM under setting [3] and 88.1 nM under setting [4].

On to “GGUUGACAUGAGGAUCACCCAUGUGAGGAUAUAACAAGUGGGAGCUCUCCAUGAAAAGUUAGAAGGCACUUGGU”, for which the “apparent Kd” value runs as follows: under setting [1], 61.8 nM; under setting [2], 52.9 nM.

Regarding “AAGUAGGAAGGAUAUACAUGAGGAUCACCCAUGUAAGGCAUUUGGCUAUAAUCGUUAAGUAGAAGGUCCUGCCG”, the “apparent Kd” value was determined as 8.6 nM under setting [1] and 8.2 nM under setting [2].

With “AGACCCUAGCAGAAGGCCCGCGACAUCCAAGAGGGAGGAUAUGCCACUAGAGCAAGCUUUGCACAUGAGGAUCACCCAUGUCCU”, the “apparent Kd” value is, setting by setting: under setting [5], 132 nM; under setting [6], 56.6 nM.
